Data taken from PMC11964553 (Materials Today Bio, 2025).

Key:
[1] = Plasma pharmacokinetics in orthotopic 4T1 tumor-bearing mice; format: in vivo, BALB/c mice
[2] = Tissue quantification of Om and As in tumor; format: in vivo, BALB/c mice
Method in brief: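 Orthotopic 4T1-luc tumor-bearing female BALB/c mice were dosed i.v. with free drug combination or co-loaded liposome. Tumor and organs were collected at 1, 2, 4, 6, 8, 10, 12 and 24 h, weighed, and homogenized in cold methanol at 4 °C, then spun at 12,000 rpm for 10 min at 4 °C. The pellet was re-extracted with cold chloroform and the supernatants pooled. Parameters came from a non-compartmental model; n = 6.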

[3] = cited from earlier work

SMILES	AUC ([1]; BALB/c, mouse, iv, 2 mg/kg)	Cmax ([1]; BALB/c, mouse, iv, 2 mg/kg)	MRT ([1]; BALB/c, mouse, iv, 2 mg/kg)	Tmax ([1]; BALB/c, mouse, iv, 2 mg/kg)	half-life ([1]; BALB/c, mouse, iv, 2 mg/kg)	AUC ([2]; BALB/c, mouse, iv, 2 mg/kg)	Cmax ([2]; BALB/c, mouse, iv, 2 mg/kg)	MRT ([2]; BALB/c, mouse, iv, 2 mg/kg)	log partition coefficient (log P) [3]	Cmax of As in plasma ([1]; i.v. 2.0 mg/kg Om and 1.5 mg/kg As, 4T1 tumor-bearing mice, n = 6)	MRT of As in plasma ([1]; i.v., n = 6)	Tmax of As in plasma ([1]; i.v., n = 6)	t1/2 of As in plasma ([1]; i.v., n = 6)	AUC of As in plasma ([1]; time 0–24 h, i.v., n = 6)	Cmax of As in tumor ([2]; i.v., n = 6)	MRT of As in tumor ([2]; i.v., n = 6)	AUC of As in tumor ([2]; time 0–24 h, i.v., n = 6)	Solubility [3]
O=C1CCC[C@@H]2[C@H]3CCC[N+]4([O-])CCC[C@@H](CN12)[C@@H]34 (stereo partly drawn) [Free Om, oxymatrine]	1.01 ± 0.25 ng·h/mL	1.75 ± 0.31 ng/mL	2.12 ± 1.19 h	0.17 ± 0.01 h	5.66 ± 2.12 h	6.09 ± 3.96 ng·h/mL	0.92 ± 0.43 ng/mL	6.95 ± 2.83 h	low									
CC(C)(O)[C@@H]1CC[C@](C)([C@H]2[C@@H](O)C[C@@]3(C)[C@@H]4C[C@H](O[C@@H]5O[C@H](CO)[C@@H](O)[C@H](O)[C@H]5O)[C@H]5C(C)(C)[C@@H](O[C@@H]6OC[C@@H](O)[C@H](O)[C@H]6O)CC[C@@]56C[C@@]46CC[C@]23C)O1 [Free As, Astragaloside IV]										52.22 ± 9.04 ng/mL	1.73 ± 0.50 h	0.17 ± 0.01 h	1.73 ± 1.03 h	38.77 ± 12.39 ng·h/mL	0.64 ± 0.26 ng/mL	5.36 ± 2.05 h	6.04 ± 2.43 ng·h/mL	poor solubility
